We go through 102 compounds from PubChem BioAssay AID720717 (ICCB-Longwood Screening Facility, Harvard Medical School, 2013).

The structures appear in SMILES notation. Out of some 51,000 compounds screened, about 150 (0.29%) were called active. The entries come from a sample that favours actives as a whole. Unmarked numbers belong to inactive results.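 Rule for the calls: active = both repeat wells score below -2 in polarization z-score versus plate sample wells, excluding overly bright wells; inactive = the rest.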

The experiment relates to LANA (ORF73) N-terminal peptide binding to nucleosomes, Human herpesvirus 8. In words: inhibitors of KSHV LANA-nucleosome binding, primary screen, biochemical, fluorescence polarization, FITC-LANA1-23, chicken nucleosomes (AID 720717). Particulars: FITC-LANA1-23 / chicken nucleosome fluorescence polarization; hits give low values. Put shortly:
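System – purified chicken nucleosomes with FITC-labelled LANA N-terminal peptide (1-23) · Amount – 240 nM purified chicken nucleosomes (480 nM peptide binding sites), final · Also added – 50 nM FITC-LANA1-23 probe · Medium – TEN-BT buffer, pH 7.5 · Incubation – compound with peptide–nucleosome mix 10–45 min at room temperature · Detection – fluorescence polarization, ex 480 nm, em 535 nm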
As to `Cc1cc(NCc2cccnc2)no1`, the z-score was -0.669.
As to `Clc1cccc(Nc2nc3ccccc3c3nncn23)c1`, the z-score is -0.519.
The value for `CC(=O)N1CCC(N(c2ccc3c(c2)OCO3)S(=O)(=O)c2ccccc2)CC1` was 0.764; that for `O=c1[nH]ncc2c1[nH]c1ccccc12` was 0.221.
For `CCc1ccc(C(c2c(C)[nH][nH]c2=O)C(C#N)C#N)cc1` (configuration not stated), the z-score is 0.261.
The value for `CCOc1ccc(/C=N/NC(=O)Cc2cc(=O)[nH][nH]2)cc1` was -1.01; that for `CC(=O)O/N=C/c1ccc(N(C)C)cc1` was 0.621; that for `Cc1ccc(C2=Nc3ccccc3N(CC(=O)Nc3ccc4c(c3)OCO4)C(=O)C2)cc1` was -1.02.
On to `COC(=O)c1ccc(NS(=O)(=O)c2cc(C(=O)OC)n(C)c2)cc1`, for which the z-score is -0.537.
With `Cc1ccc2c(c1)cc(CN(Cc1ccco1)C(=O)c1ccccc1)c1nnnn12`, the z-score was 0.235.
Next, `CCOC(=O)c1nn(-c2ccccc2)c(C(=O)OCC)c1N(C(=O)CC)C(=O)CC`: -0.275; `O=C(CC1Nc2ccccc2NC1=O)Nc1ccccc1NC(=O)CC1Nc2ccccc2NC1=O` (configuration not stated): -0.867.
As to `N/C(=N\OC(=O)Nc1ccccc1)c1ccno1`, the z-score was -0.0325.
For the compound `CCCCc1ccc(NC(=O)CC)c(C)c1`, the z-score was 1.52.
Next, `COc1ccc(C2=NS(=O)(=O)N(C)C(C(=O)NCC(C)C)=C2)cc1OC`: -0.724; `O=C1NN=C(c2ccccc2)C1CCO` (configuration not stated): -0.74.
On to `CC(Sc1nnc(COc2ccccc2)n1-c1ccccc1)C(=O)O` (configuration not stated), for which the z-score is 0.582.
The value for `O=c1c(-c2cc3ccccc3o2)[n+]([O-])c2ccccc2n1O` was -2.61 (active); that for `CCCNC(=O)c1cc2c(Cl)ccc3c2n1CCO3` was -0.473; that for `NCc1cc(C2CC2)n[nH]1` was -0.734.
Take `O=C(OCc1ccccc1Cl)c1cc(=O)[nH]c2ccccc12`: the z-score was -1.04.
Regarding `O=C(COc1ccccc1)n1c(=O)oc2ccccc21`, the z-score is -1.36.
As for `Cc1cc(C)c2nc(C(F)(F)F)nc(NCc3ccc4c(c3)OCO4)c2c1`, the z-score is 2.86.
Next, `Cc1[nH]n(-c2ccccc2)c(=O)c1C(=O)C(F)(F)F`: -0.607; `Cc1ccc(C(=O)CSc2nnc3[nH]c(=O)c(C)nn23)cc1`: -1.31; `O=C1NN=C(Cc2ccccc2)C1CCO` (configuration not stated): -1.42.
Next, `CC(CC(=O)NN)C1(O)CCCCC1` (configuration not stated): 0.05; `CC(C)(C)C(=O)N(Cc1ccccc1)c1ccccn1`: 0.774.
Next, `O=C(CSc1nc2ncccc2o1)NCc1ccco1`: 0.0485.
On to `O=C(CSc1nnc(Cc2cc(=O)[nH]c(=O)[nH]2)n1-c1ccccc1)NCc1ccco1`, for which the z-score is 0.726.
The value for `Cc1nnc(NC2CC2)c2c1nnn2Cc1ccc(F)cc1` was 0.653; that for `Nc1no[n+]([O-])c1C(=O)NCCO` was 0.91; that for `S=C(Cc1ccccc1)N1CCCCC1` was 0.211.
For `O=C(C1CCN(Cc2cnn(-c3ccccc3)c2-n2cccc2)CC1)N1CCC2(CC1)OCCO2`, the z-score is 0.0245.
In the case of `COc1cccc(/C=N/NC(=O)c2cccc(C)c2)c1O`, the z-score is -0.518.
Regarding `CC(Oc1ccccc1)c1ccnc2ncnn12` (configuration not stated), the z-score is 1.01.
For the compound `CCCc1cc(=O)[nH]c2c1c(C)nn2-c1cccc(F)c1`, the z-score was 1.12.
Turning to `CCNC(=O)CC1C(=O)N(c2ccc(OC)cc2)C(=O)N1CCOC` (configuration not stated), the z-score was -0.571.
Next, `Nc1c2c3c(sc2nc(=O)n1Cc1ccco1)CCC3`: 0.229.
Next, `Cc1ccc(-c2nc3scc(CCNC(=O)Cc4ccccc4)n3n2)cc1`: -0.82; `O=S1(=O)CCC(S(=O)(=O)N2CCCC2)C1` (configuration not stated): -0.472; `C=CCOC(=O)c1cc(-c2ccc(/C=C3/NC(=S)NC3=O)o2)ccc1Cl`: 0.594.
Next, `O=C(Nc1ccc2nc(CN3CCCCC3)[nH]c2c1)c1cccs1`: -0.0365; `COc1cccc(/C=C2/Sc3ccc(C(=O)NCc4ccco4)cc3NC2=O)c1`: -0.179.
For the compound `CN(C)C(CNC(=O)c1cc2ccccc2oc1=O)c1ccco1` (configuration not stated), the z-score was -0.421.
Next, `CCNc1nc(N2CCOCC2)c2ccccc2n1`: 1.02; `CCc1ccc(N2COc3ccc4c(CC)cc(=O)oc4c3C2)cc1`: 0.115.
With `O=C1C=CC(=O)N1Nc1ccccc1`, the z-score is 0.669.
Next, `N/C(=N\O)c1cnn2c(C(F)(F)F)cc(C(F)(F)F)nc12`: -0.264; `C/C(=N/NC(=O)Cc1cc(=O)[nH][nH]1)c1ccc(Cl)cc1`: -0.559.
On to `O=C(Cc1ccccc1)n1nc(-c2ccco2)nc1NCc1ccccc1`, for which the z-score was 0.165.
Next, `CCCCn1cc(/C=N/NC(=O)c2cc3cc(OC)ccc3n2C)c2ccccc21`: -0.47; `Cc1cc(OCCN2CCOCC2)nc(N2CCOCC2)n1`: 0.348; `C=CCNc1nc(N)sc1C#N`: 0.79.
Next, `CN(C)c1ccc(C(=S)N2CCN(c3cccc(Cl)c3)CC2)cc1`: 0.446; `Cc1ccc(C(C(=O)NCc2ccccc2)N(C(=O)C2COc3ccccc3O2)c2cccc(O)c2)o1` (configuration not stated): -0.115; `Cc1c(NC(=O)c2ccc3c(c2)C(=O)N(C)C3=O)cccc1C(=O)O`: -0.278.
Next, `COc1ccc(CNC(=O)C(NS(=O)(=O)c2cccc3nsnc23)C(C)C)cc1` (configuration not stated): -1.48; `COc1cccc(NC(=O)c2cc(-c3cccc(OC)c3)n[nH]2)c1`: -1.44; `Cc1ccc(-c2nc3ccccc3[nH]2)cc1NC(=O)C(C)C`: -0.762.
With `CCNC(=S)N1CCN(CCN=CC2=C(O)CC(C)(C)CC2=O)CC1`, the z-score is 0.296.
Consider `COCCNC(=O)N1c2ccccc2Sc2ccccc21`, for which the z-score was 0.827.
Next, `Cc1cccc(-n2nc(C)c3c(C)cc(=O)oc32)c1`: 0.165.
Take `COc1ccc(N(C)S(=O)(=O)c2ccc3c(c2)CC(C)N3C(=O)C2CC2)c(OC)c1` (configuration not stated): the z-score was -0.361.
As for `CN(Cc1ccccc1)C1(O)C(=O)Nc2c(C(F)(F)F)cccc21` (configuration not stated), the z-score is 0.254.
`Cc1cccc(C)c1N1CCN(S(=O)(=O)N2CCCCC2)CC1`: the z-score was -1.66.
Next, `Cc1ccc(C(=O)Nc2nc3ccc(S(N)(=O)=O)cc3s2)cc1C`: -0.589; `Cc1cc2c(cc1S(=O)(=O)CCC(=O)N1CCCC1)OCC(=O)N2`: -1.11; `COc1ccc2oc(=O)cc(-c3cc4ccccc4o3)c2c1`: -0.251.
Next, `O=c1[nH]cc(S(=O)(=O)N2CCc3ccccc32)c(=O)[nH]1`: -0.177; `COc1cccc(NS(=O)(=O)c2ccc3[nH]cc(C(=O)N4CCCCC4C)c(=O)c3c2)c1` (configuration not stated): 0.613.
In the case of `N#Cc1c(F)cccc1NC(=O)CN1CCCCC1`, the z-score is -0.136.
As for `CCN(CC)S(=O)(=O)c1ccc2c(c1)CC(C)N2C(=O)C1CC1` (configuration not stated), the z-score was 1.02.
As for `Cc1ccc2cc(CN(CCN3CCCC3)C(=O)NC3CCCCC3)c(=O)[nH]c2c1C`, the z-score is 0.448.
The value for `CCCn1c(SCC(=O)N2CCCc3ccccc32)nnc1C(C)C` was -2.58.
The value for `Cc1cc(-c2ccc(S(=O)(=O)NC3CCCc4ccccc43)s2)n[nH]1` (configuration not stated) was 0.15.
Next, `CCCCCn1c(=O)[nH]c2cc(C(=O)Nc3cc(OC)c(OC)c(OC)c3)ccc2c1=O`: -0.668; `CN(C)CCC(O)c1cc(Cl)sc1Cl` (configuration not stated): 0.472; `Cc1ccc2c(n1)sc1c(=O)n(-c3ccccc3)nnc12`: 0.192.
As to `CCCCSC1=NC(=O)CC(=O)N1`, the z-score is -1.46.
Next, `O=C1OC(c2ccco2)=N/C1=C1/C=C(c2cccs2)Oc2ccccc21`: -0.0915.
Take `CCc1c(C)nc2c(OC)cccc2c1Cl`: the z-score is -0.847.
The value for `O=C1Nc2ccccc2N(c2ccccc2)N1` was -3.48 (active); that for `CN(Cc1ccccc1)c1ncnc2c1nc1n2CCCCC1` was -0.37.
As for `COC(=O)CSc1nc(-c2ccccc2)cc(C)c1C#N`, the z-score was -0.143.
Turning to `COc1cccc(NC(=O)c2nn(C)c3c2COc2ccccc2-3)c1`, the z-score is -1.79.
Next, `CCC(=O)N1CCc2cc(S(=O)(=O)NCC(OC)OC)ccc21`: 0.461; `CC(=O)Nc1ccc(NCC(O)Cn2ccc3ccccc32)cc1` (configuration not stated): 1.77; `Cc1ccc(C(=O)N2CCCN(C)CC2)o1`: -1.2.
The value for `CCCCC(C)C(N)=O` (configuration not stated) was -0.323; that for `CCN(Cc1ccccc1)C(=O)C1CCN(Cc2cc(Br)c(O)c(OC)c2)CC1` was -0.834; that for `O=C(O)C1CCN(Cc2ccc(Cl)cc2)CC1` was -0.653.
As for `O=C(CNc1ccc(C(=O)O)cc1)NCc1ccc2c(c1)OCO2`, the z-score was 0.298.
The value for `CCN1C(=Nc2ccc(O)cc2)SC/C1=C\C(=O)OC` was 2.25; that for `CCC(=O)NC1CC(=O)N(c2ccc(F)cc2)C1` (configuration not stated) was -0.098; that for `CN(C)/C=C/c1nc(C(F)(F)F)c(C#N)s1` was 5.21.
The value for `Cn1c(=O)c2c(nc(N3CCNCC3)n2C)n(C)c1=O` was 0.302.
The value for `C(=N\N(Cc1ccccc1)Cc1ccccc1)/c1ccco1` was -1.14; that for `CCCN(CCC)C(=O)Cn1ncn2c(cc3ccccc32)c1=O` was 0.518.
Consider `CN1C(C)(C)CC(NC(=O)Nc2ccc(F)cc2)CC1(C)C`, for which the z-score was 0.033.
`O=C(Nc1ccc(-c2cn3cccnc3n2)cc1)C1CCCC1`: the z-score is 0.642.
Next, `O=C1CCCC2=C1C(c1ccccn1)Nc1ccc3ncccc3c12` (configuration not stated): -0.381.
